The species named for experiment [1] is Rattus norvegicus. Briefly: In vitro ability to relax phenylephrine contracted rat aorta rings. The experiment is classed as functional.
A short description of experiment [2]: In vitro membrane potential on murine beta-TC3 cells. The class given is functional. The conditions noted are these: Mus musculus.
In experiment [3] the test system is Beta-TC6. Put plainly: In vitro inhibition of insulin release from murine beta-TC6 cells. The class given is functional, cell-based. The conditions noted are these: Mus musculus. The procedure, abridged: (§1)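 βTC6 cells washed twice in NN buffer (pH-buffered Krebs-type saline with HEPES) plus 0.1% BSA, preincubated 60 min, then incubated 3 h with 22 mM glucose, 0.1 mM IBMX and serial compound dilutions. Supernatant insulin measured by competition ELISA against rat insulin standards with peroxidase-labelled insulin and TMB read-out. EC50 (potency) and percentage inhibition (efficacy) derived from curves; at least two experiments.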

Experiment [4] is filed under the species Rattus norvegicus. Put plainly: Compound was evaluated for the inhibition of insulin release from rat islets. The class given is functional. The gist of the method: (§2)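 Rat islets isolated by collagenase digestion and Ficoll gradient (40–13%), cultured overnight in RPMI/10% FCS/11 mM glucose, then 10 islets per well overnight in DMEM/10% FCS/3 mM glucose. Tested as for βTC6: NN buffer with 0.1% BSA, 3 h with 22 mM glucose and compound dilutions, no IBMX; insulin by competition ELISA.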

Experiment [5] deals with Beta-TC6. Put plainly: Percent efficacy of compound for the in vitro inhibition of insulin release from murine beta-TC6 cells. The class given is functional, Mus musculus. The procedure, abridged:
as §1

The species entered for experiment [6] is Rattus norvegicus. Briefly: Concentration required for the inhibition of insulin release from rat islets. The experiment is classed as functional. The gist of the method: as §2
Experiment [7] is described as follows: In vitro membrane potential on murine beta-TC3 cells; NA= not active. The experiment is classed as functional, Mus musculus.
A short description of experiment [8]: In vitro membrane potential on murine betaTC3 cells; NA=not active. The experiment is classed as functional, Mus musculus.

Take `CCC(C)(C)/N=C(\NC#N)Nc1cccnc1`: in the experiment listed under Rattus norvegicus [1], the IC50 was found to be 0.25 µM.

As to `CC1=Nc2ccc(Cl)cc2S(=O)(=O)N1` [DIAZOXIDE], the half-inhibitory concentration (IC50) in the experiment filed under Rattus norvegicus [1] is 11.5 µM; in experiment [2] it was 77.4 µM; in the experiment with Beta-TC6 [3] it was 22.4 µM; in the experiment listed under Rattus norvegicus [4] it was 6.1 µM. The Efficacy in the experiment on Beta-TC6 [5] is listed as 23%.

Regarding `CCC/N=C(\NC#N)Nc1cc(Cl)cc(Cl)c1`, the IC50 was 31 µM in the experiment listed under Rattus norvegicus [1], 36 µM in experiment [2] and 3.7 µM in the experiment on Beta-TC6 [3]. Moreover, in the experiment with Beta-TC6 [5], the Efficacy was found to be 50%.

Regarding `CC(/N=C(\NC#N)Nc1cccc(C(F)(F)F)c1)C(C)(C)C` (configuration not stated), the 50% inhibitory concentration (IC50) in the experiment filed under Rattus norvegicus [1] is 88 µM; in experiment [2] it was above 100 µM; in the experiment on Beta-TC6 [3], above 100 µM. Besides, the Efficacy in the experiment with Beta-TC6 [5] is listed as 29%.

Regarding `CC(/N=C(\NC#N)Nc1cc(Cl)cc(Cl)c1)C(C)(C)C` (configuration not stated), the IC50 was 0.5 µM in the experiment filed under Rattus norvegicus [1], 19 µM in experiment [2], 26.7 µM in the experiment on Beta-TC6 [3] and 2.2 µM in the experiment filed under Rattus norvegicus [6]. The Efficacy in the experiment on Beta-TC6 [5] worked out at 86%.

Take `CC(C)CC/N=C(\NC#N)Nc1cc(Cl)cc(Cl)c1`: the values for the 50% inhibitory concentration (IC50) (in the experiment filed under Rattus norvegicus [1]; in experiment [2]; in the experiment with Beta-TC6 [3]) were 18.7 µM, 4 µM and 0.7 µM, respectively. This compound displayed an Efficacy in the experiment with Beta-TC6 [5] of 72%.

Regarding `CC(/N=C(\NC#N)Nc1cc(C(F)(F)F)cc(C(F)(F)F)c1)C(C)(C)C` (configuration not stated), the values for the IC50 (in the experiment listed under Rattus norvegicus [1]; with Beta-TC6 [3]; in experiment [7]) were 8.7 µM, 4.6 µM and “Not Active”, respectively. Also, in the experiment with Beta-TC6 [5], the Efficacy was found to be 78%.

In the case of `CC(N/C(=N\C#N)Nc1ccncc1)C(C)(C)C` (configuration not stated) [PINACIDIL ANHYDROUS], the IC50 in the experiment filed under Rattus norvegicus [1] is 1.5 µM.

On to `CC(C)CC/N=C(\NC#N)Nc1cc(C(F)(F)F)cc(C(F)(F)F)c1`, for which the half-inhibitory concentration (IC50) is 5.6 µM in the experiment listed under Rattus norvegicus [1], 0.5 µM in experiment [2] and 2 µM with Beta-TC6 [3]. In the experiment with Beta-TC6 [5], this compound displayed an Efficacy of 77%.

Regarding `CCC(C)(C)/N=C(\NC#N)Nc1cc(C(F)(F)F)cc(C(F)(F)F)c1`, the IC50 in the experiment listed under Rattus norvegicus [1] is 0.9 µM; in experiment [7], “Not Active”.

As for `COc1cc(N/C(=N/CCC(C)C)NC#N)cc(C(F)(F)F)c1`, the half-inhibitory concentration (IC50) worked out at 79 µM in the experiment listed under Rattus norvegicus [1], 13 µM in experiment [2], 3.9 µM with Beta-TC6 [3] and 4.8 µM in the experiment listed under Rattus norvegicus [6]. In the experiment on Beta-TC6 [5], this compound had an Efficacy of 79%.

For `CCC/N=C(\NC#N)Nc1cc(C(F)(F)F)cc(C(F)(F)F)c1`, the figures for the IC50 (in the experiment filed under Rattus norvegicus [1]; in experiment [2]; with Beta-TC6 [3]) were 12.4 µM, 0.9 µM and 5 µM, respectively. The Efficacy in the experiment with Beta-TC6 [5] is 58%.

Regarding `CCC(C)(C)/N=C(\NC#N)Nc1cc(Cl)cc(Cl)c1`, the half-inhibitory concentration (IC50) in the experiment filed under Rattus norvegicus [1] is 0.3 µM; in the experiment on Beta-TC6 [3], 2.3 µM; in experiment [8] it was “Not Active”. Also, the Efficacy in the experiment with Beta-TC6 [5] came out at 57%.

The values are drawn from ChEMBL document CHEMBL1134126, “Phenylcyanoguanidines as inhibitors of glucose-induced insulin secretion from beta cells” (Bioorg Med Chem Lett, 2001).
